Measurements of several laboratories.
Compare with care: the assays were run in different laboratories.
Target: Calcium/calmodulin-dependent protein kinase kinase 2 (CAMKK2, Homo sapiens, UniProt Q96RR4)

| SMILES | effect on | action | technique | tested at | quantity | value |
| --- | --- | --- | --- | --- | --- | --- |
| Cc1cnc(NC2CCOCC2)nc1-n1cnc(C(=O)NC(CN)c2cc(F)cc(Cl)c2)c1 (centres unmarked) | enzyme activity | inhibitor | radiometric | 1 µM | remaining activity | 81% |
| CCS(=O)(=O)c1cc2cc(C[C@@](O)(CC(C)(C)c3ccc(F)cc3C(N)=O)C(F)(F)F)[nH]c2cn1 | cell-free assay |  | competition with immobilised ligand | 1 µM | remaining binding | 56% |
| COc1cc(Nc2cnc(C#N)c(O[C@H](C)CN(C)C)n2)ncc1-c1cnn(C)c1 | enzyme activity | inhibitor | radiometric | 10 µM | remaining activity | 71% |
| COc1cc2nccc(Oc3ccc(NC(=O)Nc4ccc(F)cc4F)c(F)c3)c2cc1OC | thermal stability |  | DSF | 10 µM | ΔTm | 5 to 10 °C |
| CS(=O)(=O)CCNCc1ccc(-c2ccc3ncnc(Nc4ccc(OCc5cccc(F)c5)c(Cl)c4)c3c2)o1 | cell-free assay |  |  | 0.5 µM | remaining signal | 101% |
| FC(F)(F)Oc1cccc(-c2cnc3ccc(-c4ccncc4)nn23)c1 | enzyme activity | inhibitor | radiometric | 1 µM | activity vs control | 59% |
| O=C(Nc1cnn(-c2csc(C(=O)NC3COC3)c2)c1)Nc1ccccc1Cl | enzyme activity | inhibitor |  | 5 µM | remaining activity | 91.1% |
| CC(C)(C)c1nc2c(s1)c1nc(N)ncc1c1ccc(NS(=O)(=O)c3c(F)cccc3F)c(F)c12 | enzyme activity | inhibitor | radiometric | 1 µM | remaining activity | 107% |
| Nc1ncnc2occ(-c3ccc(NC(=O)Nc4cc(C(F)(F)F)ccc4F)cc3)c12 | cell-free assay | inhibitor |  | 20 µM | remaining signal | 24% |
| O=C(CSc1nc2nccnc2c(=O)n1CCc1ccccc1)Nc1nccs1 | enzyme activity | inhibitor |  | 10 µM | inhibition | 5% |
| CN1CCN(c2cnc3c(C4CCN(C(=O)c5ccc(OC(F)(F)F)cc5N)CC4)ncnc3c2)CC1 | cell-free assay |  | competition with immobilised ligand | 1 µM | remaining binding | 100% |
| CC(C)(O)[C@H]1CC[C@H](Nc2ccc3ncc(-c4cccc(C(F)(F)F)c4)n3n2)CC1 | enzyme activity | inhibitor |  | 1 µM | remaining activity | 96.9% |
| CCCCNc1ncc2c(-c3ccc(F)cc3)nn(C[C@H]3CC[C@H](N)CC3)c2n1 | target engagement in cells | inhibitor | chemoproteomics | 20 mM | inhibition | 33.4% |
| COc1cc(-c2cn(C3CCc4ccccc4N(CC(F)(F)F)C3=O)nn2)ccc1-n1ccc(C)n1 (centres unmarked) | cell-free assay |  | competition with immobilised ligand | 1 µM | remaining binding | 100% |
| Nc1nc(NC2CCCCC2)sc1C(=O)c1ccccc1 | enzyme activity | inhibitor |  | 10 µM | remaining activity | 63% |
| N#CCCc1ccc2c(c1)-c1[nH]c3ccc([N+](=O)[O-])cc3c1CC(=O)N2 | cell-free assay |  |  | 0.5 µM | remaining signal | 86.8% |
| CC(=O)Nc1c(C(C)=O)c(=O)n(C)c2nc(-c3ccc(Cl)cc3Cl)c(-c3ccc(Cl)cc3)cc12 | cell-free assay |  | competition with immobilised ligand | 1 µM | remaining binding | 100% |
| Cn1c2c(Cl)c(Cl)ccc2c2cn[nH]c(=O)c21 | thermal stability |  | DSF | 10 µM | ΔTm | 0.4 °C |
| C[C@H](c1ccnc(Nc2nc3ccc(-c4cc(N(C)C)ncn4)cc3[nH]2)c1)N1CCN(C(=O)CC(F)(F)F)CC1 | cell-free assay |  | competition with immobilised ligand | 0.1 µM | remaining binding | 77% |
| Cc1cc(NC(=O)c2cccc3cc(-c4cccc5[nH]nc(N)c45)ccc23)ccc1F | enzyme activity | inhibitor |  | 0.1 µM | activity vs control | 90% |
| CC(C)(C)C(=O)c1sc(NC2CCCCC2)nc1N | enzyme activity | inhibitor |  | 10 µM | remaining activity | 83% |
| O=C(O)[C@H]1[C@H](Cn2nnc3ccccc3c2=O)CC[C@@H]1C(=O)c1ccc(OCCC2CCOCC2)cc1 | cell-free assay |  | competition with immobilised ligand | 1 µM | remaining binding | 90% |
| Cn1c2c(c3ccc(Cl)c(Cl)c31)C(C#N)C1(CCCC1)NC2=O (centres unmarked) | thermal stability |  | DSF | 10 µM | ΔTm | 0.3 °C |
| CCc1ccccc1C(=O)Nc1n[nH]c2c(C)c(F)c(C3C(C#N)=C(C)N(C)C(C)=C3C#N)cc12 | cell-free assay |  | competition with immobilised ligand | 1 µM | remaining binding | 95% |
| Cn1c(=O)n(-c2ccc(C(C)(C)C#N)cc2)c2c3cc(-c4cnc5ccccc5c4)ccc3ncc21 | enzyme activity | inhibitor |  | 10 µM | remaining activity | 61% |
| O=C1Nc2ccc(Cl)cc2C1=Cc1cc(Cl)c(O)c(Cl)c1 | cell-free assay |  |  | 0.5 µM | remaining signal | 51.5% |
| Cc1ccc(C(=O)Nc2ccc(CN3CCN(C)CC3)c(C(F)(F)F)c2)cc1C#Cc1cnc2cccnn12 | enzyme activity | inhibitor |  | 23.5 nM | remaining activity | 83% |
| Cc1noc([C@H]2C[C@@H](c3ccc(C(F)(F)F)cc3)CN(C(=O)N3CCS(=O)(=O)C3)C2)n1 | cell-free assay |  | competition with immobilised ligand | 1 µM | remaining binding | 100% |
| CN1CCC2(CC1)NC(=O)c1c(c3ccc(Cl)c(Cl)c3n1C)C2C#N (racemic) | thermal stability |  | DSF | 10 µM | ΔTm | 1 °C |
